ChEMBL document CHEMBL5380838, “Novel Aryl Sulfonamide Derivatives as NLRP3 Inflammasome Inhibitors for the Potential Treatment of Cancer” (J Med Chem, 2023)
Activity calls are given as the source filed them. The rule behind the calls is not given here.

What was measured:
[1] = test system: THP-1; test: Suppression of ASC expression in LPS-treated human THP-1 cells at 1 to 1000 nM incubated for 30 mins followed by ATP stimulation for 1 hr […]; type: functional, cell-based; conditions: dose 1-1000 nM, time 90.0 min
In short: (§1)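 PMA-differentiated THP-1 cells (1 × 10^6/well) primed with LPS 1 µg/mL for 3 h, then DMSO or compound in serum-free medium for 30 min, then 5 mM ATP for 1 h. RIPA lysates (20 µg) and concentrated supernatants run on SDS-PAGE and western blotted for NLRP3, ASC, caspase-1 and IL-1β, normalized to GAPDH; three independent experiments.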

[2] = test system: B16-F10; test: Effect on pro-IL-1beta expression in cytosolic luciferase-transfected mouse B16-F10 cells xenografted in C57BL/6 mouse at 25 mg/kg, ip administered thrice weekly measured after 14 days by Western blot analysis; type: functional, organism-based; conditions: time 14.0 day
In short: (§2)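 Tumors from luciferase-expressing B16-F10 grafts in C57BL/6 mice, dosed IP at 25 mg/kg thrice weekly (DMSO controls), were excised at endpoint and homogenized in sucrose/HEPES/IGEPAL lysis buffer. Lysates were western blotted and bands expressed as fold ratio over β-actin (n = 5).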

[3] = Metabolic stability in mouse liver microsomes assessed as intrinsic clearance measured per mg protein at 1 uM measured upto 60 mins by LC-MS/MS analysis; type: ADME, Microsome; conditions: read-out: CLH
In short: (§3)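 Pooled human or CD-1 male mouse liver microsomes at 0.5 mg/mL with test compound 1 µM in 50 mM phosphate pH 7.4 and 3 mM MgCl2, preincubated 10 min at 37 °C. Percent parent remaining vs 0 min measured by LC-MS/MS. Cli = k/microsomal conc. × 1000; mean ± SD, n = 2.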

[4] = Metabolic stability in human liver microsomes assessed as half life measured per mg protein at 1 uM measured upto 60 mins by LC-MS/MS analysis; type: ADME, Microsome; in short: as §3
[5] = test system: B16-F10; test: Antiproliferative activity against cytosolic luciferase-transfected mouse B16-F10 cells xenografted in C57BL/6 mouse assessed as effect on cell growth at 25 mg/kg, ip administered thrice weekly measured after 5 days; type: functional, organism-based; conditions: time 5.0 day
[6] = Metabolic stability in mouse liver microsomes assessed as half life measured per mg protein at 1 uM measured upto 60 mins by LC-MS/MS analysis; type: ADME, Microsome; in short: as §3
[7] = test system: Mus musculus; test: Antiinflammatory activity in LPS-induced C57BL/6 mouse assessed as reduction in IL-1beta production in plasma at 25 mg/kg, ip pretreated for 30 mins followed by LPS induction measured after 4 hrs by ELISA method; type: functional, organism-based; conditions: time 4.5 hrs
In short: (§4)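 C57BL/6 mice given inhibitor 25 mg/kg IP (vehicle DMSO) 30 min before IP LPS 1 mg/kg; after 4 h, peritoneal exudate and blood collected, plasma from centrifugation 1000g 15 min 4 °C; IL-1β measured by ELISA; mean ± SEM of three independent experiments.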

[8] = test system: THP-1; test: Suppression of pro-IL-1beta expression in LPS-treated human THP-1 cells at 1 to 1000 nM incubated for 30 mins followed by ATP stimulation for 1 hr […]; type: functional, cell-based; conditions: dose 1-1000 nM, time 90.0 min
[9] = test system: B16-F10; test: Effect on ASC expression in cytosolic luciferase-transfected mouse B16-F10 cells xenografted in C57BL/6 mouse at 25 mg/kg, ip administered thrice weekly measured after 14 days by Western blot analysis; type: functional, organism-based; conditions: time 14.0 day; in short: as §2
[10] = Metabolic stability in human liver microsomes assessed as intrinsic clearance measured per mg protein at 1 uM measured upto 60 mins by LC-MS/MS analysis; type: ADME, Microsome; conditions: read-out: CLH; in short: as §3
[11] = test system: THP-1; test: Suppression of IL-1beta processing in LPS-treated human THP-1 cells at 1 to 1000 nM incubated for 30 mins followed by ATP stimulation for 1 hr by ELISA method; type: functional, cell-based; conditions: dose 1-1000 nM, time 90.0 min
[12] = test system: BMDM; test: Effect on AIM2 inflammasome activation in LPS-treated mouse BMDM cells assessed as IL-1beta release at 1 uM incubated for 30 mins followed by Poly (dA:dT) stimulation for 4 hrs by ELISA method; type: functional, cell-based; conditions: time 270.0 min
In short: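 BMDMs primed with LPS 100 ng/mL for 3 h, then compound 1 µM in serum-free medium for 30 min, then poly(dA:dT) 1 µg/mL transfected with lipofectamine 2000 for 4 h; supernatant mouse IL-1β by ELISA.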

[13] = test system: BMDM; test: Effect on NLRC4 inflammasome activation in LPS-treated mouse BMDM cells assessed as IL-1beta release at 1 uM incubated for 30 mins followed by Salmonella typhimurium flagellin stimulation for 2 hrs by ELISA method; type: functional, cell-based; conditions: time 150.0 min
In short: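 BMDMs primed with LPS 100 ng/mL for 3 h, then compound 1 µM in serum-free medium for 30 min, then flagellin 100 ng/mL for 2 h; supernatant mouse IL-1β by ELISA.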

[14] = test system: B16-F10; test: Effect on NLRP3 expression in cytosolic luciferase-transfected mouse B16-F10 cells xenografted in C57BL/6 mouse at 25 mg/kg, ip administered thrice weekly measured after 14 days by Western blot analysis; type: functional, organism-based; conditions: time 14.0 day; in short: as §2
[15] = test system: B16-F10; test: Effect on cleaved caspase-1 expression in cytosolic luciferase-transfected mouse B16-F10 cells xenografted in C57BL/6 mouse at 25 mg/kg, ip administered thrice weekly measured after 14 days by Western blot analysis; type: functional, organism-based; conditions: time 14.0 day; in short: as §2
[16] = test system: B16-F10; test: Antitumor activity against cytosolic luciferase-transfected mouse B16-F10 cells xenografted in C57BL/6 mouse assessed as tumor reduction at 25 mg/kg, ip administered thrice weekly measured after 14 days by bioluminescence assay; type: functional, organism-based; conditions: time 14.0 day
In short: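 Female C57BL/6 mice aged 6–8 weeks inoculated subcutaneously with 1 × 10^6 B16-F10 cells stably expressing cytosolic luciferase. From day 5, IP dosing of 25 mg/kg thrice weekly, DMSO for controls, five mice per group. Imaging after IP D-luciferin 150 mg/kg under 2.5% isoflurane, read after 15 min. Caliper volume = π/6 × a × b². Tumors excised day 14.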

[17] = test system: THP-1; test: Suppression of caspase-1 expression in LPS-treated human THP-1 cells at 1 to 1000 nM incubated for 30 mins followed by ATP stimulation for 1 hr by […]; type: functional, cell-based; conditions: dose 1-1000 nM, time 90.0 min; in short: as §1
[18] = test system: THP-1; test: Cytotoxicity against human THP-1 cells assessed as reduction in cell viability at 1 uM measured after 48 hrs by RealTime-Glo MT assay; type: toxicity, cell-based; conditions: thp-1, 48 h
In short: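 THP-1 cells (10 × 10^4/well) treated with inhibitors at 1 µM and kept 48 h; RealTime-Glo reagent added, luminescence read every 12 h as a proxy for metabolically active cells; means of RLU ± SEM.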

[19] = test system: Mus musculus; test: Antiinflammatory activity in LPS-induced C57BL/6 mouse assessed as reduction in IL-1beta production in peritoneal exudate at 25 mg/kg, ip pretreated for 30 mins followed by LPS induction measured after 4 hrs by ELISA method; type: functional, organism-based; conditions: time 4.5 hrs; in short: as §4
[20] = test system: BMDM; test: Effect on ASC level in LPS-treated mouse BMDM cells at 1 uM incubated for 30 mins followed by ATP stimulation for 1 hr by Hoechst staining based microscopy; type: functional, cell-based; conditions: time 90.0 min
In short: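 BMDMs primed with LPS 1 µg/mL for 2 h, given DMSO or compound 1 µM for 30 min, then 5 mM ATP for 1 h. Cells fixed in 4% PFA, permeabilized with 0.1% Triton X-100, stained with anti-ASC overnight at 4 °C plus fluorescent secondary, nuclei Hoechst 1 µM; confocal imaging with 63× oil objective.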

[21] = test system: THP-1; test: Suppression of NLRP3 expression in LPS-treated human THP-1 cells at 1 to 1000 nM incubated for 30 mins followed by ATP stimulation for 1 hr […]; type: functional, cell-based; conditions: dose 1-1000 nM, time 90.0 min
[22] = test system: BMDM; test: Effect on NLRP3-ASC interaction in LPS-treated mouse BMDM cells at 1 uM incubated for 30 mins followed by ATP stimulation for 1 hr by co-immunoprecipitation based Western blot analysis; type: functional, cell-based; conditions: time 90.0 min
In short: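 BMDMs (1 × 10^7) primed with LPS 2 h, treated 1 µM compound 30 min, then ATP 1 h; lysed in HEPES/NaCl/glycerol/EDTA/0.5% Triton buffer with protease/phosphatase inhibitors; NLRP3–ASC co-immunoprecipitation, bait eluted in Laemmli buffer, western blot; representative of three independent experiments.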

[23] = test system: THP-1; test: Suppression of caspase-1 p10 expression in LPS-treated human THP-1 cells at 1 to 1000 nM incubated for 30 mins followed by ATP stimulation for 1 hr […]; type: functional, cell-based; conditions: dose 1-1000 nM, time 90.0 min
[24] = test system: B16-F10; test: Antiproliferative activity against LPS-treated mouse B16-F10 cells co-cultured with mouse peritoneal macrophages assessed as decrease in cell growth at 1 uM incubated for 30 mins followed by ATP stimulation for 1 hr measured after 48 hrs by cell counting method; type: functional, cell-based; conditions: time 49.5 hrs
In short: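 Transwell co-culture (0.4 µm pores), 48 h: peritoneal macrophages from C57BL/6 mice (2 × 10^5, lower well) primed with LPS 1 µg/mL 2 h, then DMSO or compound 1 µM 30 min, then ATP 1 h; B16-F10 cells (2 × 10^3) in upper insert; tumor cells removed after 48 h and counted by image-based cytometer.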

[25] = test system: B16-F10; test: Effect on total caspase-1 expression in cytosolic luciferase-transfected mouse B16-F10 cells xenografted in C57BL/6 mouse at 25 mg/kg, ip administered thrice weekly measured after 14 days by Western blot analysis; type: functional, organism-based; conditions: time 14.0 day; in short: as §2

In the case of `Nc1ccc(S(=O)(=O)N2Cc3ccccc3C[C@H]2C(=O)Nc2c3c(cc4c2CCC4)CCC3)cc1`, the Activity [1] was “inactive”, the Activity [2] was “inactive” and the microsomal CLint at 1 µM [3] was 270 µL/min/mg. For the same compound, the half-life at 1 µM [4] was 48.3 min, the Activity [5] was “inactive” and the half-life at 1 µM [6] was 5.1 min. For the same compound, the Activity [7] was “Active”, the Activity [8] was “inactive” and the Activity [9] was “inactive”. For the same compound, the microsomal CLint at 1 µM [10] was 28.7 µL/min/mg, the Activity [11] was “Active” and the Activity [12] was “inactive”. For the same compound, the Activity [13] was “inactive”, the Activity [14] was “inactive” and the Activity [15] was “inactive”. For the same compound, the Activity [16] was “Active”, the Activity [17] was “inactive” and the Activity [18] was “Non-Toxic”. For the same compound, the Activity [19] was “Active”, the Activity [20] was “inactive” and the Activity [21] was “inactive”. The Activity [22] was “inactive”, the Activity [23] was “Active” and the Activity [24] was “Active”. The Activity [25] was “inactive”.
With `Nc1ccc(S(=O)(=O)N[C@@H](Cc2ccc(O)cc2)C(=O)Nc2c3c(cc4c2CCC4)CCC3)cc1` the Activity [1] was “inactive”, the Activity [2] was “inactive” and the microsomal CLint at 1 µM [3] was 124 µL/min/mg. The half-life at 1 µM [4] was 46.2 min, the Activity [5] was “inactive” and the half-life at 1 µM [6] was 11.2 min. For the same compound, the Activity [7] was “Active”, the Activity [8] was “inactive” and the Activity [9] was “inactive”. The microsomal CLint at 1 µM [10] was 31.9 µL/min/mg, the Activity [11] was “Active” and the Activity [12] was “inactive”. For the same compound, the Activity [13] was “inactive”, the Activity [14] was “inactive” and the Activity [15] was “inactive”. For the same compound, the Activity [16] was “Active”, the Activity [17] was “inactive” and the Activity [18] was “Non-Toxic”. The Activity [19] was “Active”, the Activity [20] was “inactive” and the Activity [21] was “inactive”. For the same compound, the Activity [22] was “inactive”, the Activity [23] was “Active” and the Activity [24] was “Active”. The Activity [25] was “inactive”.
